Test results taken from ChEMBL document CHEMBL3112473, “Synthesis of a novel series of thiazole-based histone acetyltransferase inhibitors” (Bioorg Med Chem, 2014).
Calls of active or inactive are those of the source. No cut-off for these calls is given here.

Key:
Saccharomyces cerevisiae [1] = test: Growth inhibition of Saccharomyces cerevisiae S288c harboring gcn5delta mutant at 0.2 mM after 48 hrs; type: functional, organism-based
Outline: (§1)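 Spot assay on S. cerevisiae. Wild type (S288c or BY4742) and isogenic HAT deletion strains were used: gcn5Δ, elp3Δ and sas2Δ in S288c; gcn5Δ and rtt109Δ in BY4742. Growth was scored against wild type after 48 h at 28 °C.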

Saccharomyces cerevisiae [2] = test: Reduction of wild type Saccharomyces cerevisiae growth at 0.2 mM after 48 hrs; type: functional, organism-based; outline: as §1
Saccharomyces cerevisiae [3] = test: Growth inhibition of Saccharomyces cerevisiae BY4742 harboring gcn5delta mutant at 0.2 mM after 48 hrs; type: functional, organism-based; outline: as §1
Saccharomyces cerevisiae [4] = test: Reduction of growth of Saccharomyces cerevisiae harboring gcn5delta mutant at 0.2 mM after 48 hrs; type: functional, organism-based; outline: as §1
Saccharomyces cerevisiae [5] = test: Reduction of wild type Saccharomyces cerevisiae growth at 1 mM after 48 hrs; type: functional, organism-based; outline: as §1
Saccharomyces cerevisiae [6] = test: Reduction of growth of Saccharomyces cerevisiae harboring gcn5delta mutant at 1 mM after 48 hrs; type: functional, organism-based; outline: as §1
Saccharomyces cerevisiae [7] = test: Growth inhibition of Saccharomyces cerevisiae S288c harboring elp3delta mutant at 0.75 mM after 48 hrs; type: functional, organism-based; outline: as §1
Saccharomyces cerevisiae [8] = test: Growth inhibition of Saccharomyces cerevisiae BY4742 harboring gcn5delta mutant at 0.75 mM after 48 hrs; type: functional, organism-based; outline: as §1
Saccharomyces cerevisiae [9] = test: Growth inhibition of Saccharomyces cerevisiae S288c harboring gcn5delta mutant at 0.75 mM after 48 hrs; type: functional, organism-based; outline: as §1
Saccharomyces cerevisiae [10] = test: Growth inhibition of Saccharomyces cerevisiae S288c harboring sas2delta mutant at 0.75 mM after 48 hrs; type: functional, organism-based; outline: as §1
Saccharomyces cerevisiae [11] = test: Growth inhibition of Saccharomyces cerevisiae BY4742 harboring rtt109delta mutant at 0.75 mM after 48 hrs; type: functional, organism-based; outline: as §1
[12] = Cytotoxicity against human U87 cells assessed as cell viability at 50 to 100 uM after 48 to 72 hrs by trypan blue exclusion assay; type: cell-based; settings: u-87mg atcc
Outline: (§2)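 Trypan blue exclusion on HeLa, U87 glioblastoma and BE-SK-N-BE(2) neuroblastoma cells. Compound added at final 50 and 100 µM and incubated 48 or 72 h at 37 °C, then cells collected and counted. About 1.5 × 10⁵ cells counted per point. Viability given as mean percentage of viable/dead cells relative to untreated controls.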

[13] = target: Histone acetyltransferase GCN5 (Saccharomyces cerevisiae) (UniProt Q03330); test: Inhibition of Saccharomyces cerevisiae S288c histone acetyltransferase assessed as acetylation of histone H3 at 0.6 to 0.8 mM by Western blotting
Histone acetyltransferase GCN5 (Saccharomyces cerevisiae), sequence (Q03330 whole entry, looked up): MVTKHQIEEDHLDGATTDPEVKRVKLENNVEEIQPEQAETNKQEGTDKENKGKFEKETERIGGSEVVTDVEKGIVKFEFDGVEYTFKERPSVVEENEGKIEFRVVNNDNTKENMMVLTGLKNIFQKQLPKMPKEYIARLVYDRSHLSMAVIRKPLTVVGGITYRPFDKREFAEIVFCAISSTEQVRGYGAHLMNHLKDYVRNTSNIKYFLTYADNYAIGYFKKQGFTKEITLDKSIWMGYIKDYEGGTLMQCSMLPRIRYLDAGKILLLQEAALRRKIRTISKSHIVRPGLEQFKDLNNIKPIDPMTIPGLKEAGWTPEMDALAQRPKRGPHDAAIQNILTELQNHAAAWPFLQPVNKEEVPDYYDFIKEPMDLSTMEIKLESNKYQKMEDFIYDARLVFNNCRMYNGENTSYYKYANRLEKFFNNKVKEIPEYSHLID

Homo sapiens [14] = species on record: Homo sapiens; test: Inhibition of histone acetyltransferase in human BE-SK-N-BE(2) cells assessed as AcH3 and H3AcK18 level after 48 to 72 hrs by Western blotting; type: cell-based
Outline: (§3)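 HeLa, U87 and BE-SK-N-BE(2) cells incubated with compound at 50 or 100 µM for 48 or 72 h. Total lysates in 2× Laemmli buffer, boiled 10 min, run on 15% SDS-PAGE and blotted. Probed for acetyl-H3 and H3K18ac, with GAPDH as constitutive control.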

[15] = target: Histone acetyltransferase p300 (Homo sapiens) (UniProt Q09472); test: Inhibition of human recombinant histone acetyltransferase p300 assessed as acetylation of histone H3 at 0.6 mM
Histone acetyltransferase p300 (Homo sapiens), sequence (Q09472 whole entry, the tested form may be a part): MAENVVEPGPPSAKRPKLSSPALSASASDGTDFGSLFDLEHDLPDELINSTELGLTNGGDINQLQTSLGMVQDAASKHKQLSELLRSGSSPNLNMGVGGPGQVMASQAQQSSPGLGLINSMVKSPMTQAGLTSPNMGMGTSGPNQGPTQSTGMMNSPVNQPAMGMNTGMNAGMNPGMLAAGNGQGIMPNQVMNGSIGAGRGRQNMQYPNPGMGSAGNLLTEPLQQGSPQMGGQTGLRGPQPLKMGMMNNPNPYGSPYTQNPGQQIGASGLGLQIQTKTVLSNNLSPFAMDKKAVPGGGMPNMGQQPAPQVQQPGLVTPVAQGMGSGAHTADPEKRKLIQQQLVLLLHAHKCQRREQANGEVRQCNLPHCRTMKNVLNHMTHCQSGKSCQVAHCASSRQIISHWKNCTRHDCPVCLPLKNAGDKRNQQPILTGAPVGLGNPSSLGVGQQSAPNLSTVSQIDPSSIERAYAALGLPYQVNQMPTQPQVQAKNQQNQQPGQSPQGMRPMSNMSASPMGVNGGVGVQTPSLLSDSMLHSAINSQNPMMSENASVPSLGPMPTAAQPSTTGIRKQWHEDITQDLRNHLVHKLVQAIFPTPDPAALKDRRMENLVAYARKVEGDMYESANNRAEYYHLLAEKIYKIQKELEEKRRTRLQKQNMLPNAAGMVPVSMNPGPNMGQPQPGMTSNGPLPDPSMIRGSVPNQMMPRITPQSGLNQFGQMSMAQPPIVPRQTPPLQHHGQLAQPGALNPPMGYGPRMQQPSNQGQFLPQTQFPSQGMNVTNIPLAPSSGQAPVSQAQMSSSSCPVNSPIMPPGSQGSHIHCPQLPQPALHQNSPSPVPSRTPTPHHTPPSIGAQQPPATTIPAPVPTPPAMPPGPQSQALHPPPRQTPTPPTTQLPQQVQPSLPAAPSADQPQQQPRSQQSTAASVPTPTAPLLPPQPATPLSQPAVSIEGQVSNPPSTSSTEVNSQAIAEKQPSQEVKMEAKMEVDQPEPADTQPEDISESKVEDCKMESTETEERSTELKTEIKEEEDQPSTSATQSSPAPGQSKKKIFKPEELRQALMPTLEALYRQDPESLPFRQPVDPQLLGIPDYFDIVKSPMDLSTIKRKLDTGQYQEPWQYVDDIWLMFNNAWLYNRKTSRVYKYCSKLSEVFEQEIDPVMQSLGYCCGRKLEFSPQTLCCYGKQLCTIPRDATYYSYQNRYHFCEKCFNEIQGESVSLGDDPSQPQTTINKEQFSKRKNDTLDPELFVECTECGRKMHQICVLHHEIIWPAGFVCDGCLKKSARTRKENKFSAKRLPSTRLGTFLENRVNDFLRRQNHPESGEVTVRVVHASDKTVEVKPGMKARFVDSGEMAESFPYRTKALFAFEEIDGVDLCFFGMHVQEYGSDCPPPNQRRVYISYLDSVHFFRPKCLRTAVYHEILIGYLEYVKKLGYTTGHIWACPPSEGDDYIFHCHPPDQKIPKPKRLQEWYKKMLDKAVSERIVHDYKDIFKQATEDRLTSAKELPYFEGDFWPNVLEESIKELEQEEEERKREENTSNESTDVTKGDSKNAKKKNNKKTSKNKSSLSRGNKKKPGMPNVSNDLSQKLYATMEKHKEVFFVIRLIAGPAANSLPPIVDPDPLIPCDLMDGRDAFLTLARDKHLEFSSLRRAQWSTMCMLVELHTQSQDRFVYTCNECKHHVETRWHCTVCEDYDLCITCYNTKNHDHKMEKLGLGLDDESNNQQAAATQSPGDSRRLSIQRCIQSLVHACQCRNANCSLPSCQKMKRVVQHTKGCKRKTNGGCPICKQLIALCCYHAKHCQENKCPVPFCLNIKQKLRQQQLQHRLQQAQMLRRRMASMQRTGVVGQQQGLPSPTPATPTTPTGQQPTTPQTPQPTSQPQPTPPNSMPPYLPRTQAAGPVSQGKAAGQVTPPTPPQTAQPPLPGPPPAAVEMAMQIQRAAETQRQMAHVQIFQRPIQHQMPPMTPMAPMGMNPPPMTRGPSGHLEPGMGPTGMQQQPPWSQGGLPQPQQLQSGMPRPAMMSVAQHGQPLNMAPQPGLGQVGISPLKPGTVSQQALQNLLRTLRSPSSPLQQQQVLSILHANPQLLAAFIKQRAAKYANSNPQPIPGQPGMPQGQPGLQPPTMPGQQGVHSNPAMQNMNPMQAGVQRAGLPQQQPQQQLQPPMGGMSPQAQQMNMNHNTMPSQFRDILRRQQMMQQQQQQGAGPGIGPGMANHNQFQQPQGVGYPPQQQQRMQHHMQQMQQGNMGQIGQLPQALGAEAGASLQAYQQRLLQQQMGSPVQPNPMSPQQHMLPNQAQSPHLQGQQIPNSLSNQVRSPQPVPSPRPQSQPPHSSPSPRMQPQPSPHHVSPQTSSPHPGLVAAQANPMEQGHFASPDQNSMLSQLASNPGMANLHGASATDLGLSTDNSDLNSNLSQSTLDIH
Outline: (§4)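 Fluorescent in vitro HAT kit assay. Human recombinant HAT catalytic domains (Gcn5, p300, PCAF) were incubated with acetyl-CoA and histone H3 substrate, with inhibitor at 0.15, 0.3 and 0.6 mM. Anacardic acid at 15 µM served as reference. Residual activity measured relative to untreated control. Each reaction run three times, standard errors given.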

HeLa [16] = test: Inhibition of histone acetyltransferase in human HeLa cells assessed as AcH3 and H3AcK18 level after 48 to 72 hrs by Western blotting; type: cell-based; outline: as §3
U-87MG ATCC [17] = test: Inhibition of histone acetyltransferase in human U87 cells assessed as AcH3 and H3AcK18 level after 48 to 72 hrs by Western blotting; type: cell-based; outline: as §3
HeLa [18] = test: Inhibition of histone acetyltransferase in human HeLa cells assessed as AcH3 and H3AcK18 level after 72 hrs by Western blotting; type: cell-based; outline: as §3
[19] = target: Histone acetyltransferase KAT2B (Homo sapiens) (UniProt Q92831); test: Inhibition of human recombinant histone acetyltransferase PCAF assessed as acetylation of histone H3 at 0.15 to 0.6 mM; outline: as §4
Histone acetyltransferase KAT2B (Homo sapiens), sequence (Q92831 whole entry, looked up): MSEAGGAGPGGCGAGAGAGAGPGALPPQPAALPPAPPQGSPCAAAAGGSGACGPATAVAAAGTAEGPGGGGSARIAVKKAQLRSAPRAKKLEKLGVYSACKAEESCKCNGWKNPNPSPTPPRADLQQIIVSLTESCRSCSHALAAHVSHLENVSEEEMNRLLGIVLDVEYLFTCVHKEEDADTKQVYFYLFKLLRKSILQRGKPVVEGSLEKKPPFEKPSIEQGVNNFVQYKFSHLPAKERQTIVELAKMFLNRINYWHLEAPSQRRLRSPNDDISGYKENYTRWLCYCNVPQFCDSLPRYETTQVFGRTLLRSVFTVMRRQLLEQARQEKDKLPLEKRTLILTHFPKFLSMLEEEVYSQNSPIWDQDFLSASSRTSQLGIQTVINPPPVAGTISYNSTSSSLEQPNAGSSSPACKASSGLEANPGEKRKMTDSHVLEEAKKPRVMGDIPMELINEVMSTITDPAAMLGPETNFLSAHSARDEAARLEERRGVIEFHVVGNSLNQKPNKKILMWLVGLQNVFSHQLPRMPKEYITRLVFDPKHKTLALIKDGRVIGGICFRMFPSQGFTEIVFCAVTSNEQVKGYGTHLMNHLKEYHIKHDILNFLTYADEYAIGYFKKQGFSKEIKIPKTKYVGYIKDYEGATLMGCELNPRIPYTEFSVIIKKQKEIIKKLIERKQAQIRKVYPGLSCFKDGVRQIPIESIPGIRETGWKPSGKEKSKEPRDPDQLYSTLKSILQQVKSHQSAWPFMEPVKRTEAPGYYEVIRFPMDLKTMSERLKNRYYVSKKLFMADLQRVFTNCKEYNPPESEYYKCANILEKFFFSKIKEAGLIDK

Saccharomyces cerevisiae [20] = test: Growth inhibition of Saccharomyces cerevisiae S288c harboring gcn5delta mutant after 48 hrs; type: functional, organism-based; outline: as §1
Homo sapiens [21] = species on record: Homo sapiens; test: Inhibition of histone acetyltransferase in human BE-SK-N-BE(2) cells assessed as AcH3 and H3AcK18 level after 72 hrs by Western blotting; type: cell-based; outline: as §3
Saccharomyces cerevisiae [22] = test: Growth inhibition of Saccharomyces cerevisiae BY4742 harboring gcn5delta mutant after 48 hrs; type: functional, organism-based; outline: as §1
[23] = Cytotoxicity against human BE-SK-N-BE(2) cells assessed as cell viability at 100 uM after 48 to 72 hrs by trypan blue exclusion assay; type: cell-based; settings: read-out: Activity; outline: as §2
U-87MG ATCC [24] = test: Inhibition of histone acetyltransferase in human U87 cells assessed as AcH3 and H3AcK18 level after 72 hrs by Western blotting; type: cell-based; outline: as §3
[25] = target: T1, Histone acetyltransferase SAS2 (Saccharomyces cerevisiae (strain ATCC 204508 / S288c) (Baker's yeast)) (UniProt P40963); test: Inhibition of Saccharomyces cerevisiae S288c histone acetyltransferase assessed as acetylation of histone H4 at 0.6 to 0.8 mM by Western blotting
T1 sequence (whole entry): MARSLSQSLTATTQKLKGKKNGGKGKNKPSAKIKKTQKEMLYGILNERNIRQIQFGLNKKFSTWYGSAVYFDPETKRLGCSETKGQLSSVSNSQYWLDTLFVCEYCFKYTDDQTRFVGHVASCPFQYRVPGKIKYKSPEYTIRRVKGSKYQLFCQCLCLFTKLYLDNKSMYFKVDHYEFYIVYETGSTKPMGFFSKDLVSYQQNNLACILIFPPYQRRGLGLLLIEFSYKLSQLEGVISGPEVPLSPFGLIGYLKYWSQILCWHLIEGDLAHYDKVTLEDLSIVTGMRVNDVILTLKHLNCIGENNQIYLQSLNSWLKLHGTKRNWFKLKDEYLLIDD
Outline: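 S288c wild-type yeast grown at 28 °C in YPD with 1% DMSO, plus compound at 0.6 or 0.8 mM. Total protein extracts boiled in Laemmli buffer, run on 15% SDS-PAGE and blotted. Probed for pan-acetylated H3 and H4, with unmodified H3 and ADA2 as loading standards. Acetylation normalized to ADA2. Triplicate experiments, SD reported.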

HeLa [26] = test: Cytotoxicity against human HeLa cells assessed as cell viability at 50 to 100 uM after 48 to 72 hrs by trypan blue exclusion assay; type: cell-based; outline: as §2
Saccharomyces cerevisiae [27] = test: Growth inhibition of Saccharomyces cerevisiae S288c harboring elp3delta mutant at 0.5 mM after 48 hrs; type: functional, organism-based; outline: as §1
Saccharomyces cerevisiae [28] = test: Growth inhibition of Saccharomyces cerevisiae BY4742 harboring rtt109delta mutant at 0.5 mM after 48 hrs; type: functional, organism-based; outline: as §1
Saccharomyces cerevisiae [29] = test: Reduction of wild type Saccharomyces cerevisiae growth at 0.5 mM after 48 hrs; type: functional, organism-based; outline: as §1
Saccharomyces cerevisiae [30] = test: Reduction of growth of Saccharomyces cerevisiae harboring gcn5delta mutant at 0.5 mM after 48 hrs; type: functional, organism-based; outline: as §1
Saccharomyces cerevisiae [31] = test: Growth inhibition of Saccharomyces cerevisiae S288c harboring gcn5delta mutant at 0.5 mM after 48 hrs; type: functional, organism-based; outline: as §1
Saccharomyces cerevisiae [32] = test: Growth inhibition of Saccharomyces cerevisiae BY4742 harboring gcn5delta mutant at 0.5 mM after 48 hrs; type: functional, organism-based; outline: as §1
Saccharomyces cerevisiae [33] = test: Growth inhibition of Saccharomyces cerevisiae S288c harboring sas2delta mutant at 0.5 mM after 48 hrs; type: functional, organism-based; outline: as §1

Q: With CC/C(C)=N/Nc1nc(-c2ccc(Cl)cc2)cs1 as the molecule, how does the “growth inhibition (GI)” value (Saccharomyces cerevisiae [1]) read?
A: Active

Q: What about the Activity (Saccharomyces cerevisiae [2]) of the same molecule?
A: Active

Q: And the “growth inhibition (GI)” value (Saccharomyces cerevisiae [3])?
A: Active

Q: And the Activity (Saccharomyces cerevisiae [4])?
A: Active

Q: What does the source list for C/C(=N/Nc1nc(-c2ccc(Cl)cc2)cs1)c1ccccn1?
A: Activity (Saccharomyces cerevisiae [5]): Active; Activity (Saccharomyces cerevisiae [6]): Active

Q: What does the source list for COc1cc(/C=C/C(=O)CC(=O)/C=C/c2ccc(O)c(OC)c2)ccc1O?
A: growth inhibition (GI) (Saccharomyces cerevisiae [7]): inactive; growth inhibition (GI) (Saccharomyces cerevisiae [8]): Active; growth inhibition (GI) (Saccharomyces cerevisiae [9]): Active; growth inhibition (GI) (Saccharomyces cerevisiae [10]): inactive; growth inhibition (GI) (Saccharomyces cerevisiae [11]): inactive

Q: Which results are given for CC(C)=NNc1nc(-c2ccc(Cl)cc2)cs1?
A: Activity [12]: Non-toxic; inhibition [13]: 50%; inhibition (Homo sapiens [14]): Dose-dependent effect; inhibition [15]: Active; inhibition (HeLa [16]): Dose-dependent effect; inhibition (U-87MG ATCC [17]): Dose-dependent effect; growth inhibition (GI) (Saccharomyces cerevisiae [1]): Active; inhibition (HeLa [18]): Active; inhibition [19]: inactive; growth inhibition (GI) (Saccharomyces cerevisiae [20]): Dose-dependent effect; inhibition (Homo sapiens [21]): Active; growth inhibition (GI) (Saccharomyces cerevisiae [22]): Dose-dependent effect; viability at 100 µM [23]: 30%; inhibition (U-87MG ATCC [24]): Active; Activity (Saccharomyces cerevisiae [2]): Active; growth inhibition (GI) (Saccharomyces cerevisiae [3]): Active; inhibition [25]: inactive; Activity (Saccharomyces cerevisiae [4]): Active; Activity (HeLa [26]): Non-toxic

Q: With Clc1ccc(-c2csc(NN=C3CCCC3)n2)cc1 as the molecule, how does the “growth inhibition (GI)” value (Saccharomyces cerevisiae [27]) read?
A: inactive

Q: What about the “growth inhibition (GI)” value (Saccharomyces cerevisiae [28]) of the same molecule?
A: inactive

Q: What about the Activity (Saccharomyces cerevisiae [29]) of the same molecule?
A: Active

Q: And the Activity (Saccharomyces cerevisiae [30])?
A: Active

Q: And the “growth inhibition (GI)” value (Saccharomyces cerevisiae [31])?
A: Active

Q: And the “growth inhibition (GI)” value (Saccharomyces cerevisiae [32])?
A: Active

Q: And the “growth inhibition (GI)” value (Saccharomyces cerevisiae [33])?
A: inactive

Q: For CCC(CC)=NNc1nc(-c2ccc(Cl)cc2)cs1, which “growth inhibition (GI)” value (Saccharomyces cerevisiae [1]) is on record?
A: Active

Q: What about the Activity (Saccharomyces cerevisiae [2]) of the same molecule?
A: Active

Q: What about the “growth inhibition (GI)” value (Saccharomyces cerevisiae [3]) of the same molecule?
A: Active

Q: And the Activity (Saccharomyces cerevisiae [4])?
A: Active
